Experimental data from different studies.
Compare with care: the assays were run in different laboratories.
Observed: cell growth or viability

SMILES | cell line | method | concentration | time | setting | measurement | result
COc1ccc(-c2cc(-c3ccc(OC)cc3)c3c(=O)n(C)c(=O)n(C)c3n2)cc1 | PC-3 | MTT | – | 48 h | – | IC50 | 26.2 µM
Cc1cc(NC(=O)C=Cc2ccccc2)cc(-c2ccnc(N3CCC(O)CC3)c2)c1 | A549 | MTT | 5 µM | – | – | inhibition | 37.6%
COc1cccc2c1C(=O)c1c(O)c3c(c(O)c1C2=O)C[C@@](O)(C(=O)CO)C[C@@H]3O[C@H]1C[C@H](N)[C@H](O)[C@H](C)O1 | A549 | MTT | 100 µg/mL | 48 h | serum-free | viability | 12.4%
COc1cc2ncnc(Nc3ccc4c(c3)/C(=C/c3ccccc3)C(=O)N4C)c2cc1OC | A549 | MTT | – | – | – | IC50 | 14.4 µM
Cc1cccc(/C=C/C(=O)Nc2cc(-c3ccnc(N4CCOCC4)c3)ccn2)c1 | A549 | MTT | 5 µM | – | – | inhibition | 74.9%
COc1cc2ncnc(N(C)c3ccc4c(c3)/C(=C/c3ccccc3)C(=O)N4C)c2cc1OC (mixture of isomers) | A549 | MTT | – | – | – | IC50 | 3.24 µM
Cc1c(Cc2ccccc2)c(=O)oc2c(C)c(OCC(=O)NN=Cc3ccccc3)ccc12 | PC-3 | MTT | 31.25 µg/mL | – | – | viability | 42.1%
O=C(/C=C/c1cccc(F)c1)Nc1cc(-c2ccnc(N3CCC(O)CC3)c2)ccn1 | A549 | MTT | 5 µM | – | – | inhibition | 62.4%
COc1ccc(-c2cc(-c3ccc(C)cc3)nc3[nH]c(=O)[nH]c(=O)c23)cc1OC | PC-3 | MTT | – | 48 h | – | IC50 | 39.1 µM
O=C(C=Cc1ccccc1)Nc1cccc(-c2ccnc(N3CCC(CO)CC3)c2)c1 | A549 | MTT | 5 µM | – | – | inhibition | 59.1%
O=C(O)c1ccc2c(c1)nc(Nc1cccc(Cl)c1)c1ccncc12 | NCI-H522 | crystal violet | – | 48 h | – | IC50 | 3.1 µM
C=CC(=O)NC1CCN(c2ncc3ncnc(Nc4ccc(Oc5ccc6c(c5)ncn6C)c(C)c4)c3n2)CC1 | A549 | – | – | – | – | EC50 | 6.34 µM
CCOc1ccc2c(C)c(CC)c(=O)oc2c1C | PC-3 | MTT | 125 µg/mL | – | – | viability | 51%
O=C(C=Cc1ccccc1)Nc1cc(-c2ccnc(N3CCC(O)CC3)c2)ccn1 | A549 | MTT | 5 µM | – | – | inhibition | 73.1%
Cc1nc(Nc2ccc3c(c2)C(C)(C)C(=O)N3C)c2ccccc2n1 | A549 | MTT | – | – | – | IC50 | 2.09 µM
O=C(C=Cc1ccccc1)Nc1cccc(-c2ccnc(N3CCOCC3)c2)c1 | A549 | MTT | 5 µM | – | – | inhibition | 49.3%
C=CCNC(=S)NNC(=O)COc1ccc2c(C)c(CC)c(=O)oc2c1C | PC-3 | MTT | 1000 µg/mL | – | – | viability | 2.65%
CCC[C@H]1NC(=O)[C@H](Cc2cc(Cl)ccc2-c2cnn(C)c2)N(C)C(=O)[C@H](CC(C)C)NC(=O)[C@@H](N(C)C(=O)[C@H](CCCCN2CCOCC2)NC(=O)[C@@H](c2cccnc2)C2CCCCC2)CCCCNC1=O | NCI-H1048 | MTT | – | 5 days | – | GI50 | 3 µM
C=CCOc1ccc2c(C)c(CC)c(=O)oc2c1C | PC-3 | MTT | 31.25 µg/mL | – | – | viability | 99.7%
O=C(/C=C/c1ccc(F)cc1)Nc1cc(-c2ccnc(N3CCC(O)CC3)c2)ccn1 | A549 | MTT | 5 µM | – | – | inhibition | 62.2%
CC(=NNC(=O)COc1ccc2c(C)c(Cc3ccccc3)c(=O)oc2c1C)c1ccc(Br)cc1 | PC-3 | MTT | 500 µg/mL | – | – | viability | 2.33%
COc1cccc2c1C(=O)c1c(O)c3c(c(O)c1C2=O)C[C@@](O)(C(=O)CO)C[C@@H]3O[C@H]1C[C@H](N)[C@H](O)[C@H](C)O1 | HUVEC | MTT | – | 24 h | – | IC50 | 6.5 µM
CCNC(=S)NNC(=O)COc1ccc2c(C)c(CC)c(=O)oc2c1C | PC-3 | MTT | 31.25 µg/mL | – | – | viability | 99%
Cc1cccc(/C=C/C(=O)Nc2cc(-c3ccnc(N4CCC(O)CC4)c3)ccn2)c1 | A549 | MTT | 5 µM | – | – | inhibition | 74.5%
CCc1c(C)c2ccc(OCC(=O)NNC(=S)Nc3ccccc3)c(C)c2oc1=O | PC-3 | MTT | 31.25 µg/mL | – | – | viability | 48.3%
Cc1ccc(-c2cc(-c3ccc(Cl)cc3)c3c(=O)n(C)c(=O)n(C)c3n2)cc1 | PC-3 | MTT | – | 48 h | – | IC50 | 11.7 µM
CCc1c(C)c2ccc(OCC=Cc3ccccc3)c(C)c2oc1=O | PC-3 | MTT | 250 µg/mL | – | – | viability | 18.1%
Cc1nc(Nc2ccc3c(c2)/C(=C/c2ccccc2)C(=O)N3C)c2ccccc2n1 | A549 | MTT | – | – | – | IC50 | 27.8 µM
